Test results taken from ChEMBL document CHEMBL1131497, “Discovery of 1-(4-fluorophenyl)-(3R)-[3-(4-fluorophenyl)-(3S)-hydroxypropyl]-(4S)-(4 -hydroxyphenyl)-2-azetidinone (SCH 58235): a designed, potent, orally active inhibitor of cholesterol absorption” (J Med Chem, 1998).
Each block holds one compound with its values, some of them ahead of it. The source made the active and inactive calls. The rule behind the calls is not given here.

How the values were obtained:
[1] = Percent negation of rise in total serum cholesterol relative to control-fed 0.5% cholesterol for 7 days, At a dose of 1 mg/kg/day; format: ADME, organism-based; conditions: in vivo, 168 h
Procedure, shortened: (§1)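 Serum total cholesterol was measured in hamsters given 0.5% dietary cholesterol for 7 days with daily oral gavage dosing (0.2 mL corn oil vehicle). Controls were cholesterol-fed animals receiving vehicle without drug. Results are expressed as percent negation of the diet-induced rise in serum total cholesterol relative to these controls.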

[2] = The pharmacokinetics property percent negation of rise in liver cholesterol esters relative to control-fed 0.5% cholesterol for 7 days, At a dose of 0.1 mg/kg/day; format: ADME, organism-based; conditions: in vivo, 168 h
Procedure, shortened: (§2)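 Hamsters were fed a 0.5% cholesterol diet for 7 days with once-daily oral gavage dosing in 0.2 mL corn oil. Controls got the same diet and vehicle without drug. Livers were collected on day 7 and neutral lipids extracted. Cholesteryl ester content was measured by HPLC. Results are given as percent change in hepatic cholesteryl ester versus cholesterol-fed controls, or as ED50 in mg/kg/day.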

[3] = Percent negation of rise in total serum cholesterol relative to control-fed 0.5% cholesterol for 7 days, At a dose of 0.1 mg/kg/day; format: ADME, organism-based; conditions: in vivo, 168 h; procedure, shortened: as §1
Cricetinae gen. sp. [4] = experiment: Evaluated for its ability to reduce liver cholesterol esters(LCE) in cholesterol-fed hamsters.; format: functional, Cricetulus griseus; procedure, shortened: as §2
[5] = The pharmacokinetics property percent negation of rise in liver cholesterol esters relative to control-fed 0.5% cholesterol for 7 days, At a dose of 0.03 mg/kg/day; format: ADME, organism-based; conditions: in vivo, 168 h; procedure, shortened: as §2
[6] = The pharmacokinetics property percent negation of rise in liver cholesterol esters relative to control-fed 0.5% cholesterol for 7 days, At a dose of 3 mg/kg/day; format: ADME, organism-based; conditions: in vivo, 168 h; procedure, shortened: as §2
[7] = The pharmacokinetics property percent negation of rise in liver cholesterol esters relative to control-fed 0.5% cholesterol for 7 days, At a dose of 0.3 mg/kg/day; format: ADME, organism-based; conditions: in vivo, 168 h; procedure, shortened: as §2
[8] = The pharmacokinetics property percent negation of rise in liver cholesterol esters relative to control-fed 0.5% cholesterol for 7 days, At a dose of 1 mg/kg/day; format: ADME, organism-based; conditions: in vivo, 168 h; procedure, shortened: as §2
[9] = Percent negation of rise in total serum cholesterol relative to control-fed 0.5% cholesterol for 7 days, At a dose of 0.3 mg/kg/day; format: ADME, organism-based; conditions: in vivo, 168 h; procedure, shortened: as §1
[10] = Percent negation of rise in total serum cholesterol relative to control-fed 0.5% cholesterol for 7 days, at a dose of 0.03 mg/kg/day; format: ADME, organism-based; conditions: in vivo, 168 h; procedure, shortened: as §1
[11] = Percent negation of rise in total serum cholesterol relative to control-fed 0.5% cholesterol for 7 days, At a dose of 3 mg/kg/day; format: ADME, organism-based; conditions: in vivo, 168 h; procedure, shortened: as §1
Cricetinae gen. sp. [12] = conditions: Cricetulus griseus; Liver; 10 mg/kg
Cricetinae gen. sp. [13] = experiment: The compound was evaluated for percent reduction of liver cholesterol esters(LCE) in cholesterol-fed hamsters at 10 mg/Kg/day; format: functional, Cricetulus griseus; procedure, shortened: as §2
Cricetinae gen. sp. [14] = experiment: The compound was evaluated for percent reduction of liver cholesterol esters(LCE) in cholesterol-fed hamsters at 2.5 mg/Kg/day; format: functional, Cricetulus griseus; procedure, shortened: as §2
Cricetinae gen. sp. [15] = experiment: The compound was evaluated for percent reduction of liver cholesterol esters(LCE) in cholesterol-fed hamsters at 3 mg/kg/day; format: functional, Cricetulus griseus; procedure, shortened: as §2
[16] = Percent negation of rise in total serum cholesterol relative to control-fed 0.5% cholesterol for 7 days, At a dose of 0.3 mg/kg/day; percent reduction was not statistically significant; format: ADME, organism-based; conditions: in vivo, 168 h; procedure, shortened: as §1
[17] = The pharmacokinetics property percent negation of rise in liver cholesterol esters relative to control-fed 0.5% cholesterol for 7 days, At a dose of 0.3 mg/kg/day; percent reduction was not statistically significant; format: ADME, organism-based; conditions: in vivo, 168 h; procedure, shortened: as §2
[18] = Percent negation of rise in total serum cholesterol relative to control-fed 0.5% cholesterol for 7 days, At a dose of 1 mg/kg/day; percent reduction was not statistically significant; format: ADME, organism-based; conditions: in vivo, 168 h; procedure, shortened: as §1
Cricetinae gen. sp. [19] = experiment: The compound was evaluated for its ability to reduce liver cholesterol esters(LCE) in cholesterol-fed hamsters; NE=no effect at 100 mg/kg; format: functional, organism-based; set-up: dose 100 mg/kg; conditions: Cricetulus griseus; procedure, shortened: as §2

- Negation [1]: -100%
- Negation [2]: -87%
- Negation [3]: -37%
- Negation [5]: -39%
- Negation [6]: -100%
- Negation [7]: -96%
- Negation [8]: -100%
- Negation [9]: -72%
- Negation [10]: -23%
- Negation [11]: -100%
Compound: O=C1[C@H](CC[C@H](O)c2ccc(F)cc2)[C@@H](c2ccc(O)cc2)N1c1ccc(F)cc1 [EZETIMIBE]
- ED50 (Cricetinae gen. sp. [4]): 0.04 mg/kg/day

Compound: O=C1[C@H](CC[C@@H](O)c2ccc(F)cc2)[C@@H](c2ccc(O)cc2)N1c1ccc(F)cc1
- ED50 (Cricetinae gen. sp. [4]): 0.8 mg/kg/day

Compound: CC[C@H](C)C(=O)O[C@H]1C[C@@H](C)C=C2C=C[C@H](C)[C@H](CC[C@@H]3C[C@@H](O)CC(=O)O3)[C@H]21
- ED50 (Cricetinae gen. sp. [12]): No effect

Compound: COc1ccc([C@@H]2[C@@H](CCC(=O)c3ccccc3)C(=O)N2c2ccc(OC)cc2)cc1
- ED50 (Cricetinae gen. sp. [4]): 2 mg/kg/day

Compound: O=C1[C@H](C/C=C/c2ccc(F)cc2)[C@@H](c2ccc(O)cc2)N1c1ccc(F)cc1
- ED50 (Cricetinae gen. sp. [4]): 2.5 mg/kg/day

Compound: COc1ccc(N2C(=O)[C@H](CCCc3ccc(O)cc3)[C@H]2c2ccc(O)cc2)cc1
- Reduction (Cricetinae gen. sp. [13]): -64%

Compound: COc1ccc([C@@H]2[C@@H](CCCc3ccc(O)cc3)C(=O)N2c2ccc(OC)cc2)cc1
- Reduction (Cricetinae gen. sp. [13]): -16%

Compound: O=C1[C@H](CCCc2ccccc2)[C@@H](c2ccc(O)cc2)N1c1ccc(O)cc1
- Reduction (Cricetinae gen. sp. [13]): -68%

Compound: CCC(CC(CC)c1ccc(C[N+](C)(C)C)cc1)c1ccccc1.[Cl-] (configuration not stated)
- % reduction (Cricetinae gen. sp. [14]): -96

Compound: O=C(CC[C@H]1C(=O)N(c2ccc(F)cc2)[C@@H]1c1ccc(OCc2ccccc2)cc1)c1ccc(F)cc1
- Reduction (Cricetinae gen. sp. [15]): -96%

Compound: CC(=O)Oc1ccc([C@@H]2[C@@H](CC[C@H](OC(C)=O)c3ccc(F)cc3)C(=O)N2c2ccc(F)cc2)cc1
- ED50 (Cricetinae gen. sp. [4]): 0.06 mg/kg/day

Compound: O=C(CC[C@H]1C(=O)N(c2ccc(F)cc2)[C@@H]1c1ccc(O)cc1)c1ccc(F)cc1
- ED50 (Cricetinae gen. sp. [4]): 0.3 mg/kg/day

Compound: COc1ccc([C@@H]2[C@@H](CCCc3ccccc3)C(=O)N2c2ccc(O)cc2)cc1
- Reduction (Cricetinae gen. sp. [13]): -78%

Compound: O=C1[C@H](CC[C@H](O)c2ccc(F)cc2)[C@@H](c2ccc(OCc3ccccc3)cc2)N1c1ccc(F)cc1
- ED50 (Cricetinae gen. sp. [4]): 0.1 mg/kg/day

Compound: COc1ccc([C@@H]2[C@@H](CC[C@@H](O)c3ccccc3)C(=O)N2c2ccc(OC)cc2)cc1
- ED50 (Cricetinae gen. sp. [4]): 5 mg/kg/day

Compound: COc1ccc(N2C(=O)[C@H](CC[C@H](O)c3ccccc3)[C@H]2c2ccc(O)cc2)cc1
- ED50 (Cricetinae gen. sp. [4]): 0.3 mg/kg/day

Compound: COc1ccc(N2C(=O)[C@H](CCC(=O)c3ccccc3)[C@H]2c2ccc(O)cc2)cc1
- ED50 (Cricetinae gen. sp. [4]): 3 mg/kg/day

- Negation [16]: Not Active
- Negation [17]: Not Active
- Negation [6]: -68%
- Negation [18]: Not Active
- Negation [11]: -76%
Compound: COc1ccc([C@@H]2[C@@H](CCCc3ccccc3)C(=O)N2c2ccc(OC)cc2)cc1 [SCH-48461]
- ED50 (Cricetinae gen. sp. [4]): 2.2 mg/kg/day

Compound: COc1ccc([C@@H]2[C@@H](CCCc3ccc(F)cc3)C(=O)N2c2ccc(F)cc2)cc1
- ED50 (Cricetinae gen. sp. [4]): 0.7 mg/kg/day

Compound: COc1ccc(N2C(=O)[C@H](CC[C@@H](O)c3ccccc3)[C@H]2c2ccc(O)cc2)cc1
- ED50 (Cricetinae gen. sp. [4]): 3 mg/kg/day

Compound: COc1ccc([C@@H]2[C@@H](CC[C@H](O)c3ccccc3)C(=O)N2c2ccc(OC)cc2)cc1
- ED50 (Cricetinae gen. sp. [4]): 0.9 mg/kg/day

Compound: CC1CC[C@@]2(OC1)O[C@H]1C[C@H]3[C@@H]4CC[C@H]5C[C@@H](O[C@@H]6O[C@@H](CO)[C@@H](O[C@@H]7O[C@@H](COC(=O)Nc8ccccc8F)[C@@H](OC(=O)Nc8ccccc8F)[C@H](O)[C@@H]7O)[C@H](O)[C@@H]6O)CC[C@]5(C)[C@H]4C(=O)C[C@]3(C)[C@H]1[C@@H]2C (some centres not stated)
- ED50 (Cricetinae gen. sp. [4]): 0.025 mg/kg/day

Compound: CC1CC[C@@]2(OC1)O[C@H]1C[C@H]3[C@@H]4CC[C@H]5C[C@@H](O[C@@H]6O[C@@H](CO)[C@@H](O[C@@H]7O[C@@H](COC(=O)Nc8ccccc8F)[C@@H](OC(=O)Nc8ccccc8F)[C@H](O)[C@@H]7O)[C@H](O)[C@@H]6O)CC[C@]5(C)[C@H]4CC(=O)[C@]3(C)[C@H]1[C@@H]2C (some centres not stated)
- ED50 (Cricetinae gen. sp. [4]): 0.07 mg/kg/day

Compound: O=C1[C@H](CCCc2ccc(F)cc2)[C@@H](c2ccc(O)cc2)N1c1ccc(F)cc1
- ED50 (Cricetinae gen. sp. [4]): 2 mg/kg/day

Compound: Cc1ccc(C)c(OCCCC(C)(C)C(=O)O)c1
- ED50 (Cricetinae gen. sp. [19]): inactive

Compound: CC(=O)Oc1ccc([C@@H]2[C@@H](CC[C@@H](OC(C)=O)c3ccc(F)cc3)C(=O)N2c2ccc(F)cc2)cc1
- ED50 (Cricetinae gen. sp. [4]): 1.5 mg/kg/day

Compound: COc1ccc(N2C(=O)[C@H](CCCc3ccccc3)[C@H]2c2ccc(O)cc2)cc1
- ED50 (Cricetinae gen. sp. [4]): 5 mg/kg/day
